Results from PMC9064382 (RSC Advances, 2019).

What was measured:
Assay type in all cases: in vitro ADME
[1] = target: T1, hOATP2B1 (Homo sapiens, UniProt O94956)
T1 sequence (O94956 1-709): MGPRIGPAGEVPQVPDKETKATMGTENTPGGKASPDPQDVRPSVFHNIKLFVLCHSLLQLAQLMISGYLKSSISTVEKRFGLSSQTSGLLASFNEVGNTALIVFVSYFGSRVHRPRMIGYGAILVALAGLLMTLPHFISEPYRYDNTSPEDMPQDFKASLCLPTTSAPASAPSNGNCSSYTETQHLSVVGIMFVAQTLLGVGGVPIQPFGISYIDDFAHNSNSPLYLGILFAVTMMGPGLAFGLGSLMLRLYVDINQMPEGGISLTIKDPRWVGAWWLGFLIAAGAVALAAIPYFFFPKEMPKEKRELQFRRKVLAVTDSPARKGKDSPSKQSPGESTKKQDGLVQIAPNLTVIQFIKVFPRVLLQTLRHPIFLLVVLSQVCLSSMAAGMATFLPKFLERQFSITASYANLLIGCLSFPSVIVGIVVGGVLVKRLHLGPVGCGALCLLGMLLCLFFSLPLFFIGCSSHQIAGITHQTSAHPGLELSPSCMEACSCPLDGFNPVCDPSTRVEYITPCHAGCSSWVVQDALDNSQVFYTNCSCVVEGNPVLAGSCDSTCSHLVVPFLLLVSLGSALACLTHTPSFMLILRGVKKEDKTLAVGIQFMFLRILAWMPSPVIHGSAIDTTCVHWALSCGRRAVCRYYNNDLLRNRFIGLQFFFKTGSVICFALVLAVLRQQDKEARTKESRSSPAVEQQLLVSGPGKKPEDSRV
Method in brief: (§1)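 Transfected and mock cells were incubated 2 min at 37 °C with 200 nmol L−1 3H-ES plus test compound. The screen used a single 100 μmol L−1 concentration with reference inhibitors as positive controls, giving an inhibition rate (n = 3, mean ± sd). […] DMSO was <0.2%. Cells were stopped with cold DPBS, rinsed three times, lysed in 0.1 mol L−1 NaOH and counted by scintillation (dpm).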

[2] = target: T2, hOCT2 (Homo sapiens, UniProt O15244); experiment: Inhibition of 14C-TEA uptake in hOCT2-transfected cells by liquorice ingredients; details: 5 min
T2 sequence (O15244 1-555): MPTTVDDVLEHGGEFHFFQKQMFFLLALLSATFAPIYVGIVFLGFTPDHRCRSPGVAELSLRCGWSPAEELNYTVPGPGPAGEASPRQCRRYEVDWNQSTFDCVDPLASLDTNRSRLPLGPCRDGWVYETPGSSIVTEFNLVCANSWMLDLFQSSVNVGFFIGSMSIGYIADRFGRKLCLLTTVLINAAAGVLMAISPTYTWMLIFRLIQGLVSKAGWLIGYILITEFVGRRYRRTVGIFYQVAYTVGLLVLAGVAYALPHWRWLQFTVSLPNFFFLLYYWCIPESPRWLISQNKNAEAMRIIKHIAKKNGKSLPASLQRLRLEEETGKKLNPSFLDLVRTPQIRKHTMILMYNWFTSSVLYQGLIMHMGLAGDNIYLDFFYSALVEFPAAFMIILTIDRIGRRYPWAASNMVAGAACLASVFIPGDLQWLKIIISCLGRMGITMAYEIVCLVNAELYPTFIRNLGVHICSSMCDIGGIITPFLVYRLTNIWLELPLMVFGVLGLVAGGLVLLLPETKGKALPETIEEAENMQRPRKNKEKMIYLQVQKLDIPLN

[3] = target: T3, hOAT3 (Homo sapiens, UniProt Q8TCC7); experiment: Inhibition of 3H-ES uptake in hOAT3-transfected cells by liquorice ingredients; details: read-out: IC50 on hOAT3; 3H-ES probe, 2 min
T3 sequence (Q8TCC7 1-542): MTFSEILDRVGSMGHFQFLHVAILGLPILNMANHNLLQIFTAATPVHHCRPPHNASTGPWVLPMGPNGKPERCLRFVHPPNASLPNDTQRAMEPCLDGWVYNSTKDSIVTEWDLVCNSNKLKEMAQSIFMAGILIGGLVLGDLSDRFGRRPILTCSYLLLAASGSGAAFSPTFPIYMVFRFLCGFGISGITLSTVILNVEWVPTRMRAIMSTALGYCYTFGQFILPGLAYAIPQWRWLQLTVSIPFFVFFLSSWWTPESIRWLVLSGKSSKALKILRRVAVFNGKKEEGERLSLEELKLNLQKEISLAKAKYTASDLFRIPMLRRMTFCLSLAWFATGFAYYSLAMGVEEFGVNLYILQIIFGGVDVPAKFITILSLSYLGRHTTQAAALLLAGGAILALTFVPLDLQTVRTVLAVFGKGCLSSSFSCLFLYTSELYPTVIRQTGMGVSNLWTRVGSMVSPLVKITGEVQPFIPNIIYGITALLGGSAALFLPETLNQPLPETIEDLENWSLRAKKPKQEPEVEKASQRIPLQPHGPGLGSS
Method in brief: as §1

C=CC(C)(C)c1cc(/C=C/C(=O)c2ccc(O)cc2)c(OC)cc1O [licochalcone A]
IC50 ([1]; read-out: IC50 on hOATP2B1, 3H-ES probe, 2 min): 1.09 µM | inhibition of hOATP2B1 ([1]; screening at 100 μm): strong inhibitors | inhibitory rate on hOCT2 ([2]; 100 μm, 5 μmol L^−1 14C-TEA): 91.76% | IC50 ([2]; read-out: IC50 on hOCT2, 14C-TEA probe): 6.61 µM | IC50 [3]: 3.6 µM
